Converted amounts (≈) assume the structure as drawn.

For assay [1], the system named is Staphylococcus aureus. Nature of the assay: Antibacterial activity against methicillin-resistant Staphylococcus aureus LMP 805 after 30 mins by microbroth dilution method. In kind it is functional. An outline of the steps: (§1)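 Microbroth dilution MIC, done in three independent repeats. After incubation, 0.2 mg/mL p-iodonitrotetrazolium chloride was added and plates were held at 37 °C for 30 min. Viable cells reduce the yellow dye to pink.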
A general note: Broth dilution looks for growth in wells or tubes with falling amounts of substance.

Assay [2] relates to Escherichia coli. Description: Antibacterial activity against beta lactamase positive Escherichia coli LMP 701 after 30 mins by microbroth dilution method. Type of assay: functional. An outline of the steps: (§2)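 Microbroth dilution, run three times. After incubation, 0.2 mg/mL p-iodonitrotetrazolium chloride was added and plates were held 30 min at 37 °C. Viable cells reduce the yellow dye to pink. MIC is the lowest concentration that prevented the colour change and gave complete growth inhibition.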

The test system of assay [3] is Shigella dysenteriae. Description: Antibacterial activity against beta lactamase positive Shigella dysenteriae LMP 606 after 30 mins by microbroth dilution method. Type of assay: functional. An outline of the steps: as §1
In assay [4] the test system is Klebsiella pneumoniae. Nature of the assay: Antibacterial activity against beta ampicillin resistant Klebsiella pneumoniae LMP 803 after 30 mins by microbroth dilution method. In kind it is functional. An outline of the steps: as §1
For assay [5], the system named is Pseudomonas aeruginosa. Nature of the assay: Antibacterial activity against beta carbenicillin resistant Pseudomonas aeruginosa LMP 804 after 30 mins by microbroth dilution method. Type of assay: functional. A digest of the protocol:
as §1

The subject of assay [6] is Salmonella enterica. Description: Antibacterial activity against chloramphenicol-resistant Salmonella typhi LMP 706 after 30 mins by microbroth dilution method. Type of assay: functional, Salmonella enterica subsp. enterica serovar Typhi. An outline of the steps:
as §1

Assay [7] concerns Citrobacter freundii. Description: Antibacterial activity against chloramphenicol-resistant Citrobacter freundii LMP 802 after 30 mins by microbroth dilution method. In kind it is functional. An outline of the steps: as §1
Assay [8] has as its system Candida albicans. Description: Antifungal activity against Candida albicans LMP 709U […] by microbroth dilution method. In kind it is functional. A digest of the protocol: as §2
Assay [9] deals with Microsporum audouinii. Description: Antifungal activity against Microsporum audouinii LMP 725D after 30 mins by microbroth dilution method. Type of assay: functional. A digest of the protocol: as §2
Assay [10] has as its system Staphylococcus aureus. Nature of the assay: Antibacterial activity against methicillin-resistant Staphylococcus aureus LMP 805 after 24 hrs by microbroth dilution method. In kind it is functional. An outline of the steps: (§3)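 For MMC, wells with no colour change after the INT step of the microbroth dilution assay were subcultured onto MHA agar and incubated at 37 °C for 24 h. MMC is the lowest concentration giving no growth after subculture. The assay was repeated three times.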

Assay [11] has as its system Escherichia coli. Description: Antibacterial activity against beta lactamase positive Escherichia coli LMP 701 after 24 hrs by microbroth dilution method. Type of assay: functional. A digest of the protocol: (§4)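 Minimal microbicidal concentration taken after the microbroth dilution MIC assay. MMC is the lowest concentration giving no growth after subculture.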
The subject of assay [12] is Shigella dysenteriae. Nature of the assay: Antibacterial activity against beta lactamase positive Shigella dysenteriae LMP 606 after 24 hrs by microbroth dilution method. In kind it is functional. An outline of the steps:
as §3

Assay [13] relates to Klebsiella pneumoniae. Nature of the assay: Antibacterial activity against beta ampicillin resistant Klebsiella pneumoniae LMP 803 after 24 hrs by microbroth dilution method. Type of assay: functional. An outline of the steps:
as §3

The test system of assay [14] is Pseudomonas aeruginosa. Description: Antibacterial activity against beta carbenicillin resistant Pseudomonas aeruginosa LMP 804 after 24 hrs by microbroth dilution method. In kind it is functional. An outline of the steps:
as §3

Assay [15] relates to Candida albicans. Nature of the assay: Antifungal activity against Candida albicans LMP 709U after 24 hrs by microbroth dilution method. Type of assay: functional. A digest of the protocol:
as §4

For assay [16], the system named is Microsporum audouinii. Description: Antifungal activity against Microsporum audouinii LMP 725D after 24 hrs by microbroth dilution method. Type of assay: functional. An outline of the steps:
as §4

The test system of assay [17] is Salmonella enterica. Nature of the assay: Antibacterial activity against chloramphenicol-resistant Salmonella typhi LMP 706 after 24 hrs by microbroth dilution method. Type of assay: functional, Salmonella enterica subsp. enterica serovar Typhi. A digest of the protocol:
as §3

In assay [18] the test system is Citrobacter freundii. Nature of the assay: Antibacterial activity against chloramphenicol-resistant Citrobacter freundii LMP 802 after 24 hrs by microbroth dilution method. In kind it is functional. An outline of the steps:
as §3

Where [19] appears, read: Salmonella enterica subsp. enterica serovar Typhi.

Usually MIC stands for the lowest concentration found to suppress growth. A lower MIC goes with inhibition by little substance. On to `COc1cc2c(cc1OC)[C@H](c1ccc(O)cc1)[C@@H](C)C(C)=C2` [PYCNANTHULIGNENE A], for which the MIC is 9.76 µg/mL (≈ 31.4 µM) against Staphylococcus aureus [1] (LMP 805, 0.5 h); 19.5 µg/mL (≈ 62.8 µM) with Escherichia coli [2] (LMP 701, 0.5 h); 39.1 µg/mL (≈ 126 µM) in the assay with Shigella dysenteriae [3] (LMP 606, 0.5 h); 78.1 µg/mL (≈ 252 µM) with Klebsiella pneumoniae [4] (LMP 803, 0.5 h); 78.1 µg/mL (≈ 252 µM) in the assay on Pseudomonas aeruginosa [5] (LMP 804, 0.5 h); 19.5 µg/mL (≈ 62.9 µM) with Salmonella enterica [6] (LMP 706, 0.5 h). The MIC was 39.1 µg/mL (≈ 126 µM) in the assay with Citrobacter freundii [7] (LMP 802, 0.5 h); 19.5 µg/mL (≈ 62.9 µM) against Candida albicans [8]; 39.1 µg/mL (≈ 126 µM) against Microsporum audouinii [9] (0.5 h). Moreover, the MMC with Staphylococcus aureus [10] was 19.53 µg/mL; in the assay on Escherichia coli [11] it was 39.1 µg/mL; in the assay with Shigella dysenteriae [12], 78.1 µg/mL; with Klebsiella pneumoniae [13], greater than 78.12 µg/mL; in the assay with Pseudomonas aeruginosa [14], greater than 78.12 µg/mL; with Candida albicans [15], 39.06 µg/mL. The MMC in the assay with Microsporum audouinii [16] is 78.12 µg/mL.
As for `COc1ccc(-c2c(C)c(C)cc3cc4c(cc23)OCO4)cc1` [PYCNANTHULIGNENE C], the MIC with Staphylococcus aureus [1] (LMP 805, 0.5 h) was 19.5 µg/mL (≈ 63.7 µM); against Escherichia coli [2] (LMP 701, 0.5 h), 19.5 µg/mL (≈ 63.7 µM); in the assay on Shigella dysenteriae [3] (LMP 606, 0.5 h) it was 39.1 µg/mL (≈ 128 µM); with Klebsiella pneumoniae [4] (LMP 803, 0.5 h), 78.1 µg/mL (≈ 255 µM); against Pseudomonas aeruginosa [5] (LMP 804, 0.5 h) it was greater than 78.1 µg/mL; against Salmonella enterica [6] (LMP 706, 0.5 h), 39.1 µg/mL (≈ 127 µM). Further, the minimal inhibitory concentration (MIC) amounted to 39.1 µg/mL (≈ 127 µM) against Citrobacter freundii [7] (LMP 802, 0.5 h); 19.5 µg/mL (≈ 63.7 µM) against Candida albicans [8]; 39.1 µg/mL (≈ 127 µM) in the assay with Microsporum audouinii [9] (0.5 h). Further, the MMC in the assay on Staphylococcus aureus [10] is 39.1 µg/mL; with Escherichia coli [11], 78.1 µg/mL; in the assay with Shigella dysenteriae [12], greater than 78.1 µg/mL; in the assay with Klebsiella pneumoniae [13], greater than 78.1 µg/mL; with Pseudomonas aeruginosa [14], greater than 78.12 µg/mL; in the assay on Salmonella enterica [17], 78.12 µg/mL. Also, the MMC with Citrobacter freundii [18] was determined as 78.12 µg/mL; in the assay with Candida albicans [15], 39.06 µg/mL; with Microsporum audouinii [16] it was 78.1 µg/mL.
On to GENTAMICIN, for which the minimal inhibitory concentration (MIC) with Staphylococcus aureus [1] is 4.88 µg/mL; against Escherichia coli [2], 4.88 µg/mL; with Shigella dysenteriae [3], 4.88 µg/mL; against Klebsiella pneumoniae [4], 19.5 µg/mL; against Pseudomonas aeruginosa [5] it was greater than 9.76 µg/mL; in the assay on Salmonella enterica [6] (setting [19]), 9.76 µg/mL. In addition, the minimum inhibitory concentration (MIC) against Citrobacter freundii [7] and with Microsporum audouinii [9] was 4.88 µg/mL each time.
Regarding NYSTATIN, the MMC was 9.8 µg/mL in the assay on Escherichia coli [11]; 9.8 µg/mL in the assay with Shigella dysenteriae [12]; 19.5 µg/mL in the assay with Klebsiella pneumoniae [13]; 19.5 µg/mL in the assay on Pseudomonas aeruginosa [14]; 19.5 µg/mL in the assay on Salmonella enterica [17] (setting [19]); 9.8 µg/mL with Citrobacter freundii [18]. For the same molecule, the MMC in the assay with Candida albicans [15] and in the assay with Microsporum audouinii [16] was 9.8 µg/mL each time.

The values above are taken from ChEMBL document CHEMBL1154887, “Pycnanthulignenes A-D, antimicrobial cyclolignene derivatives from the roots of Pycnanthus angolensis” (2010).
